According to ChEMBL document CHEMBL3352570, “ST7612AA1, a thioacetate-ω(γ-lactam carboxamide) derivative selected from a novel generation of oral HDAC inhibitors” (J Med Chem, 2014):

How the values were obtained:
[1] = Half life in human hepatocytes at 5 uM by LCMS/MS analysis; type: ADME, cell-based, Hepatocyte
How it was run: (§1)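 Incubation in human hepatocytes. […] Values are means of at least three experiments.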

[2] = Intrinsic clearance in human hepatocytes assessed per million cells at 5 uM by LCMS/MS analysis; type: ADME, cell-based, Hepatocyte; details: read-out: CLH; how it was run: as §1
Mus musculus [3] = assay: Toxicity in human A2780 cells xenografted athymic nude mouse assessed as body weight loss at 100 mg/kg, po qd for 5 days a week for 2 weeks; type: organism-based; design: dose 100 mg/kg, route oral; details: in vivo
How it was run: (§2)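 Nude mice (female, athymic, 5–6 weeks) carried sc right-flank xenografts of 5 × 10⁶ cells per 100 μL. Oral treatment once daily started 3 days after inoculation.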

[4] = Stability of the compound in aqueous solution at pH 7.4 after 24 hrs; type: physicochemical; details: buffer, pH 7.4, 24 h
How it was run: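 Stability in aqueous solution at pH 7.4 over 24 h.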

[5] = Stability of the compound in aqueous solution at pH 1.2 after 3 hrs; details: buffer, pH 1.2, 3 h
NCI-H460 = assay: Cytotoxicity against human NCI-H460 cells after 24 hrs by SRB assay; type: functional, cell-based; details: NCI-H460, 24 h
How it was run: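 NCI-H460 cells were grown in RPMI-1640 with L-glutamine, 10% heat-inactivated FCS and 50 μg/mL gentamicin. Cells were seeded at about 10% confluence and allowed to recover for 24 h. They were exposed to varying concentrations for 24 h, washed, then cultured a further 48 h. Surviving cells were measured by SRB. IC50 is the 50% reduction in cell number versus vehicle, from dose–response curve fitting; means of at least three experiments.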

[6] = Cytotoxicity against human HCT116 cells after 24 hrs by SRB assay; type: functional, cell-based; details: HCT-116, 24 h
How it was run: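 HCT116 cells were cultured in McCoy's 5A with L-glutamine, 10% heat-inactivated FCS and 50 μg/mL gentamicin. After seeding at about 10% confluence and a 24 h recovery, they received drug for 24 h. Drug was washed out and cells were incubated 48 h more before SRB staining. IC50 is the 50% cell-number reduction versus vehicle, from fitted dose–response curves; means of at least two experiments.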

Histone deacetylase [7] = assay: Inhibition of HDAC-mediated tubulin deacetylation in human NCI-H460 cells after 3 hrs by Western blot analysis; type: cell-based
How it was run: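 Cells (NCI-H460) were treated for 3 h with graded concentrations. The cytoplasmic fraction was collected after HNB/1% NP-40 lysis and centrifugation of nuclei at 2000g. This fraction was resolved by SDS-PAGE and probed for acetylated α-tubulin against α-tubulin and β-actin. Bands were detected by ECL and quantified by densitometry after normalization; IC50 fitted; means of at least two experiments.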

Histone deacetylase [8] = assay: Inhibition of HDAC-mediated histone H4 deacetylation in human NCI-H460 cells after 3 hrs by Western blot analysis; type: cell-based
How it was run: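 NCI-H460 cells were plated the day before and treated 3 h across a dose range. Cells were washed with DPBS containing 5 mM NaB and lysed in HNB buffer with 1% NP-40. Histones were acid-extracted from nuclei with 0.4 equiv/L H2SO4 and precipitated with acetone. Blots were probed for acetyl-H4 against total H4. Read-out was ECL and densitometry after normalization; IC50 fitted; means of at least two experiments.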

[9] = Efflux ratio of permeability from apical to basolateral side to basolateral to apical side of human Caco2 cells; type: ADME, cell-based; details: caco-2
How it was run: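 Caco-2 monolayers; the efflux ratio is flux in the apical-to-basolateral direction over flux in the basolateral-to-apical direction. Means of at least three experiments.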

[10] = Efflux ratio of permeability from apical to basolateral side to basolateral to apical side of human Caco2 cells in presence of digoxin; type: ADME, cell-based; details: caco-2
How it was run: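 Caco-2 AB/BA flux ratio measured with digoxin coincubated with test and reference compounds. Means of at least three experiments.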

[11] = Antitumor activity against human HCT116 cells xenografted in athymic nude mouse assessed as tumor volume inhibition at 60 mg/kg, po qd for 5 days a week for 3 weeks; type: functional; details: HCT-116
How it was run: (§3)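 Female athymic nude mice, 5–6 weeks old, were inoculated sc in the right flank with 5 × 10⁶ exponentially growing tumor cells per 100 μL. Oral dosing once daily began 3 days after tumor injection, in Solutol HS15 diluted 1/20 in water. Tumor volume inhibition was calculated as TVI% = 100 − [(mean TV treated/mean TV control) × 100].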

A2780 = assay: Antitumor activity against human A2780 cells xenografted in athymic nude mouse assessed as tumor volume inhibition at 60 mg/kg, po qd for 5 days a week for 3 weeks; type: functional; details: in the assay text read “for 2 weeks” for “for 3 weeks”; how it was run: as §3
Mus musculus [12] = assay: Toxicity in human HCT116 cells xenografted athymic nude mouse assessed as body weight loss at 60 mg/kg, po qd for 5 days a week for 3 weeks; type: organism-based, HCT-116; design: dose 60 mg/kg, route oral; details: in vivo; how it was run: as §2
Mus musculus [13] = assay: Toxicity in human A2780 cells xenografted athymic nude mouse assessed as body weight loss at 60 mg/kg, po qd for 5 days a week for 3 weeks; type: organism-based; design: dose 60 mg/kg, route oral; details: in vivo, in the assay text read “for 2 weeks” for “for 3 weeks”; how it was run: as §2
[14] = Solubility of the compound in Solutol HS15

| SMILES | half-life at 5 µM [1] [min] | hepatocyte CLint at 5 µM [2] [µL/min/1e6 cells] | Activity (Mus musculus [3]) [%] | Stability [4] | Stability [5] | IC50 (NCI-H460) [µM] | IC50 [6] [µM] | IC50 (Histone deacetylase [7]) [µM] | IC50 (Histone deacetylase [8]) [µM] | Ratio [9] | Ratio [10] | inhibition in vivo at 60 mg/kg [11] [%] | inhibition in vivo at 60 mg/kg (A2780) [%] | Activity (Mus musculus [12]) [%] | Activity (Mus musculus [13]) [%] | solubility [14] [µg/mL] |
| --- | --- | --- | --- | --- | --- | --- | --- | --- | --- | --- | --- | --- | --- | --- | --- | --- |
| O=C(CCCCCCC(=O)Nc1ccccc1)NO [VORINOSTAT] | 47.5 | 14.7 | 4 | Stable | Stable |  |  |  |  |  |  |  |  |  |  |  |
| CC(=O)SCCCCC[C@H](NC(=O)[C@H]1CCC(=O)N1)C(=O)Nc1ccccc1 | 2.7 | 252 |  |  |  | 0.07 | 0.075 | 0.2 | 0.005 | 6.9 | 4.2 | 62 | 89 | 1 | 7 | > 10000 |
